Test results taken from the RNAGym collection of RNA variant scans (doi:10.1126/science.aae0568).
Variants at the floor of the assay were thinned out.

B1: tRNA (parent)
chain: GUUCCGUUGGCGUAAUGGUAACGCGUCUCCCUCCUAAGGAGAAGACUGCGGGUUCGAGUCCCGUACGGAACG

Variants of: B1
Assay: yeast fitness relative to wild type (ratio to wild type); higher = fitter; tRNA-Arg(CCU), competitive growth, 37 C, YPD
Outline: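 Genotype frequency changes were the basis for Darwinian fitness relative to wild type. The frequencies came from 100-nucleotide paired-end sequencing of gene amplicons from the start population and each end population of pooled yeast strains with tRNA-Arg(CCU) gene variants at the native locus. Competition ran in YPD at 37°C for 24 hours in six replicates, genotypes needed ≥ 100 starting reads, and estimates < 0.5 were set to 0.5.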

| Variant | yeast fitness |
| --- | --- |
| GUUCCGUUGGCGUAAUGGUAACGCGUAUCCCUCCUAAGGACACGACUGCGGGUUCGAGUCCCGUACGGUACG [C27A G41C A43C A69U] | ≤ 0.5 |
| GUUCCGUUGGCGUAAUGGUAACGCGUAUCCCUCCUAAGGAAAAGACAGCGGGUUCGAGUCCCGUACGGAACG [C27A G41A U47A] | ≤ 0.5 |
| GUUCCGUUGGCGUAAUGGUAACGCGUAUCCCUCCUAAGGAGAAGACUACGGGUUCGAGUCCCGUACGGAACG [C27A G48A] | 0.995 |
| GUUCCGUUGGCGUAAUGGUAACGCGUAUCCCUCCUAAGGAGAAGACUGCGGGUUCGAGUCCAGUACGGAACG [C27A C62A] | 0.699 |
| GUUCCGUUGGCGUAAUGGUAACGCGUAUCCCUCCUAACGAGAAGACUGCGGGUUCGAGUCCCGUACGUAACG [C27A G38C G68U] | ≤ 0.5 |
| GUUCCGUUGGCGUAAUGGUAACGCGUAUCCCUCCUAAGGACACGUCUGCGGGUUCGAGUCCCGUACGGAACG [C27A G41C A43C A45U] | ≤ 0.5 |
| GUUCCGUUGGCGUAAUGGUAACGCGUAUCCCUCCUAAGGAGAAGACUGCGGGUUCGAGUCCCAUACGGAACG [C27A G63A] | 0.88 |
| GUUCCGUUGGCGUAAUGGUAACGCGUAUCCCUCCUAAGGAGAAGACUGCGGGUUCGAGUCUCGUACGCAACG [C27A C61U G68C] | ≤ 0.5 |
| GUUCCGUUGGCGUAAUGGUAACGCGUAUCCCUCCUAAGGAGAAGACUGCGGGUUUGAGUCCCGUACGGAACG [C27A C55U] | 0.662 |
| GUUCCGUUGGCGUAAUGGUAACGCGUAUCCCUCCUAAGGAAAAGACAGCGGGUUCGAGUCCCGUACGGUACG [C27A G41A U47A A69U] | ≤ 0.5 |
| GUUCCGUUGGCGUAAUGGUAACGCGUAUCCCUCCUAAGGACACGACUGCGGGUUCGAGUCCCGUACGGAACG [C27A G41C A43C] | 0.504 |
| GUUCCGUUGGCGUAAUGGUAACGCGUAUCCCUCCUAAGGAGAAGACUGCGAGUUCGAGUCCCGUACGGAGCG [C27A G51A A70G] | ≤ 0.5 |
| GUUCCGUUGGCGUAAUGGUAACGCGUAUCCCUCCUAAGGAGAAGACUGCGGGUUCGAGUGCCGUACGGAACG [C27A C60G] | 0.657 |
| GUUCCGUUGGCGUAAUGGUAACGCGUAUCCCUCCUAAGGAGAAGACUGCGGGUUCAAGUCCCGUUAGGAACG [C27A G56A A65U C66A] | ≤ 0.5 |
| GUUCCGUUGGCGUAAUGGUAACGCGUAUCCCUCCUAAGGAGAACACUGCGGGUUCGAGACCCGUACGGAACG [C27A G44C U59A] | ≤ 0.5 |
| GUUCCGUUGGCGUAAUGGUAACGCGUAUCCCUCCUAAGGAGAAGACUGCGCGUUCGAGUCCCGUACGGAACG [C27A G51C] | 0.704 |
| GUUCCGUUGGCGUAAUGGUAACGCGUAUCCCUCCUAAGGAAAAGUCUGCGGGUUCGAGGCCCGUACGGAACG [C27A G41A A45U U59G] | ≤ 0.5 |
| GUUCCGUUGGCGUAAUGGUAACGCGUAUCCCUCCUAAGGAGAAGACUGCGGGUUUGCGUCAGGUACGGAACG [C27A C55U A57C C61A C62G] | ≤ 0.5 |
| GUUCCGUUGGCGUAAUGGUAACGCGUAUCCCUCCUAAGGAGAAGACUGCGGAUUCGAGUCCCGUACGGAACG [C27A G52A] | 0.619 |

| Variant | yeast fitness |
| --- | --- |
| GUUCCGUUGGCGUAAUGGUAACGCGUAUCCCUCCUAAGGAGAAGACUGCGGUUUAGAGUCCCGUACGGAACG [C27A G52U C55A] | ≤ 0.5 |
| GUUCCGUUGGCGUAAUGGUAACGCGUAUCCCUCCUAAGGAGAAGACUGCGGGUUCGAGUCCCGUAAGGAACG [C27A C66A] | 0.565 |
| GUUCCGUUGGCGUAAUGGUAACGCGUAUCCCUCCUAAGGAGAAGACUGCGGGUUCGAGUCCCGUAGGGAACG [C27A C66G] | 0.673 |
| GUUCCGUUGGCGUAAUGGUAACGCGUAUCCCUCCUAAGGAGAAGACUGCGGGUUCGAGUCCCGUAUGGAACG [C27A C66U] | 0.868 |
| GUUCCGUUGGCGUAAUGGUAACGCGUAUCCCUCCUAAGCAGAAGACUGCGGGUUCGUGUCCCGUACGGAACG [C27A G39C A57U] | ≤ 0.5 |
| GUUCCGUUGGCGUAAUGGUAACGCGUAUCCCUCCUAAGGAGAACACUGCGAGUUCGAGUCCCGUACGGAACG [C27A G44C G51A] | ≤ 0.5 |
| GUUCCGUUGGCGUAAUGGUAACGCGUAUCCCUCCUAAGGAGAAGACUGCGGGUUCAAGUCCCGUACGGAACG [C27A G56A] | 0.707 |
| GUUCCGUUGGCGUAAUGGUAACGCGUAUCCCUCCUAACGUGAAGACUGCGGGAUCGAGUCCCGUACGGAACG [C27A G38C A40U U53A] | ≤ 0.5 |
| GUUCCGUUGGCGUAAUGGUAACGCGUAUCCCUCCUAAGGAGAAGACUGCCGGUUCGAGUCCCGUACGGAACG [C27A G50C] | 0.721 |
| GUUCCGUUGGCGUAAUGGUAACGCGUAUCCCUCCUAAGGAGAAGACUGCAGGUUCGAGUCCCGUACGGAACG [C27A G50A] | 0.848 |
| GUUCCGUUGGCGUAAUGGUAACGCGUAUCCCUCCUAAGGAGAAGACUGCGGGUUCGAGUCUCGUACGGAACG [C27A C61U] | 0.891 |
| GUUCCGUUGGCGUAAUGGUAACGCGUAUCCCUCCUAAGGAGAAGACUGCGGGUUCGAGUCGCGUACGGAACG [C27A C61G] | 0.665 |
| GUUCCGUUGGCGUAAUGGUAACGCGUAUCCCUCCUAAGGAGAAGACUGCGGGUUCGAGUCCCGUACGAAACG [C27A G68A] | 0.787 |
| GUUCCGUUGGCGUAAUGGUAACGCGUAUCCCUCCUAAGGAGAAGACUGCGGGUUCGAGUCCCGUACGUAACG [C27A G68U] | 0.805 |
| GUUCCGUUGGCGUAAUGGUAACGCGUAUCCCUCCUAAGGAGAAGACUGCGGGUUCGAGUCCUGUCCGGAACG [C27A C62U A65C] | 0.63 |
| GUUCCGUUGGCGUAAUGGUAACGCGUAUCCCUCCUAAGGAGAAGACUGCGGGUUCCAGUCCAGUCCGGAACG [C27A G56C C62A A65C] | 0.611 |
| GUUCCGUUGGCGUAAUGGUAACGCGUAUCCCUCCUAAGGAGAAAACUGCGGGUUCGAGUCCCGUACGGCACG [C27A G44A A69C] | ≤ 0.5 |
| GUUCCGUUGGCGUAAUGGUAACGCGUAUCCCUCCUAAGCAGAAGACUGCGGGUUGGAGUCCCGUACGGAACG [C27A G39C C55G] | ≤ 0.5 |
| GUUCCGUUGGCGUAAUGGUAACGCGUAUCCCUCCUAAGGAGAAGACUGCGGGUUCGAGUCCCCUACGCAACG [C27A G63C G68C] | 0.524 |
